Fewer inactive variants are shown than the library holds.
B1: tRNA (parent)
chain: GUUCCGUUGGCGUAAUGGUAACGCGUCUCCCUCCUAAGGAGAAGACUGCGGGUUCGAGUCCCGUACGGAACG

Variants of: B1
Assay: yeast fitness relative to wild type (ratio to wild type); higher = fitter; tRNA-Arg(CCU), competitive growth, 37 C, YPD
Outline: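 Amplicons of the tRNA-Arg(CCU) gene were sequenced, 100-nucleotide paired-end, from the start population and from each end population of a pooled yeast competition. The competition, in six parallel replicates, lasted 24 hours in YPD at 37°C. Fitness relative to wild type was calculated from changes in genotype frequencies. Genotypes had to have ≥ 100 starting reads, and estimates < 0.5 were set to 0.5.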

| Variant | yeast fitness |
| --- | --- |
| GAUCCGUUGGCGUAAUGGUAACGCGUCUCCCUCCUAAGGAGAAGACCGCGGGUUCGAGUCCCGUACGGAACG [U2A U47C] | 1.08 |
| GAUCCGUUGGCGUAAUGGUAACGCGUCUCCCUCCAAAGGAGAAGCCUGCGGGUUCGAGUCCCGUACGGAACG [U2A U35A A45C] | ≤ 0.5 |
| GAUCCGUUGGCGUAACGGUAACGCGUCUCCCUCCUAAGGAGAAGACUGCGGGUUCGAGUCCCGUACGAAACG [U2A U16C G68A] | ≤ 0.5 |
| GAUCCGUUGGCGUAAAGGUAACGCGUCUCCCUCCUAAGGAGAAGACUGCGGGUUCGAGUCCCGUAUGGGACG [U2A U16A C66U A69G] | ≤ 0.5 |
| GAUCCGUUGGCGUAAGGGUAACGCGUCUCCCUCCUAAGGAGGUGAUUGCGGGUUCGAGUCCUGUACGGAACG [U2A U16G A42G A43U C46U C62U] | ≤ 0.5 |
| GAUCCGUUGGCGUAAUGGUAACGCGUCCCCCUCCUAAGAAGAAGACUGCGGGUUCGAGUCCUGUUCGGAACG [U2A U28C G39A C62U A65U] | ≤ 0.5 |
| GAUCCGUUGGCGUAACGGUAACGCGUCUCCCUCCUAAGGAGAACACUGCGGAUUCGAGUCCCGUACGGAACG [U2A U16C G44C G52A] | ≤ 0.5 |
| GAUCCGUUGGCGUAAGGGUAACCCGUCUCCUUCCUUAGGAGAAGACUGCGGGUUCGAGACCCGUACGGAACG [U2A U16G G23C C31U A36U U59A] | ≤ 0.5 |
| GAUCCGUUGGCGUAAUGGUAACGCGUCGCCCUCCUAAGGCGAAGACUGCGGGUUCGAGUCCCGUACCGAACG [U2A U28G A40C G67C] | 0.639 |
| GCUCCGUUGGCGUGAUGGUAACGCGUCUCCCUCCUAAGGAGAAGACUGCGGGUUCGCGUCCCGUACGGUACG [U2C A14G A57C A69U] | ≤ 0.5 |
| GAUCCGUUGGCGUAACGGUAACGCGUCUCCCUCCUAAGGAGAAGACUGCGGGUUCGAGUCCCGUACGGAACG [U2A U16C] | 0.88 |
| GAUCCGUUGGCGUAAAGGUAACGCGUCUCCCUCCUAAGGAGAAGACUGCGGGUUCGAGUCCCGUACGGAACG [U2A U16A] | 0.989 |
| GAUCCGUUGGCGACAUGGUAACGCGUCUCCCUUCUAAGGAGAAGACUGCGGCUUCGAGUCCCGUACGGAACG [U2A U13A A14C C33U G52C] | ≤ 0.5 |
| GAUCCGUUGGCGUAACGGUAACGCGUCUCACUCCUAAGGAGAAGACUGCGGGUUCGAGUCCCGUACGGAACG [U2A U16C C30A] | 0.558 |
| GAUCCGUUGGCGUAACGGUAACGCGUCUCACUCCUAAGGAGAAGACUGCGGGUUCGAGUCGCGUACGGAACG [U2A U16C C30A C61G] | ≤ 0.5 |
| GAUCCGUUGGCGUAAUGGUAACGCGUCUCCCCCCUAAGGAGAAGACUGCGGGUUCGAGUCCCGUACGGAACG [U2A U32C] | 0.954 |
| GAUCCGUUGGCGUAAAGGAAACGCGUCUCCCUCCUAAGGAGAAGAUUGCGGGUUCGAGUCCCGUACGGAACG [U2A U16A U19A C46U] | 0.714 |
| GAUCCGUUGGCGUAAUGGUAACGCGUCUCCCUCCUAAGGAGAAGACUGCGGGUACGAGUCCCGUUCGGAACG [U2A U54A A65U] | ≤ 0.5 |
| GAUCCGUUGGCGUAACGGUAACGCGUCUCACUCCUAAGGAGAAGACUGCGGGUUCGAGUCCCGUACGGCACG [U2A U16C C30A A69C] | 0.544 |

| Variant | yeast fitness |
| --- | --- |
| GAUCCGUUGGCGUAAUGGUAACGCGUCUCCCCCCUAAGGAGAAGACUGCGGGCUCGAGUCCCGUACGGAACG [U2A U32C U53C] | ≤ 0.5 |
| GAUCCGUUGGCGUAAAGGUAACGCGUCUCCCUCCUAAGGAGAAGACUGAAGGUUCGAGUCCCGUACGCAACG [U2A U16A C49A G50A G68C] | ≤ 0.5 |
| GAUCCGUUGGCGUAAUGGUAACGCGUCUCCCUCCUAAGGAGAAGACCGCGGGUUCGAGUCCCGUAUGGAACG [U2A U47C C66U] | 0.683 |
| GAUCCGUUGGCGUAAUGGUAACGCGUCUCCCUCCUAAGGAGAAGACUGCGGGUUCGAGUCCCGAACGGAACG [U2A U64A] | 0.855 |
| GAUCCGUUGGCGUAAUGGUAACGCGUCUCCCUCCUAAGGAGAAGACUGCGGGUUCGAGCCCCGUAGGGAACG [U2A U59C C66G] | 0.537 |
| GAUCCGUUGGCGUAAUGGAAACGCGUUUCCCUCCUAAGGAGAAGACUGCGGGUUCGAGUCCCGUACAGAACG [U2A U19A C27U G67A] | ≤ 0.5 |
| GAUCCGUAGGCGUAAUGGUAACGCGUCUCCCUUCUAAGGAGAUGACUGCGGGUUCGGGUCCCGUACUGAACG [U2A U8A C33U A43U A57G G67U] | ≤ 0.5 |
| GAUCCGUUGGCGUAAUGGUAACGCGUCCCCCUCCUAAGAAGAAGACUGCGGGUUCGAGUCCCGUACGGAACG [U2A U28C G39A] | 0.508 |
| GCUCCGUUGGCGUCAUGGUAACGCGUCUCCCUCCUAUGGCGAAGACUGCGGGUUCGAGUCCCGUACGGAACG [U2C A14C A37U A40C] | ≤ 0.5 |
| GAUCCGUUGGCGUAACGGUAACGCGUCUCACUCCUAAGGAGAAGACUGCGGGUUCGAGUCCCGUACCGAACG [U2A U16C C30A G67C] | 0.557 |
| GAUCCGUUGGCGAAAUGGUACCGCGUCUCCCUCCUAAGGAGGAGACUGCGGGUUCGAGUCCCGUACGGAACG [U2A U13A A21C A42G] | ≤ 0.5 |
| GAUCCGUUGGCGUAAGGGUAACGCGUCUCCCUCCUAAGGAGAAGACUGCGGGUUCGAGUCCCGUACGGACCG [U2A U16G A70C] | 0.835 |
| GAUCCGUUGGCGUAAUGGAAACGCGUCUCCCUCCUAAGGAGAAGACUGCGGGUUCGAGUCCCGUACGGAACG [U2A U19A] | 0.931 |
| GCUCCGUUGGCGUCAUGGUAACGCGUCUCCCUCCUAAGGAGAAGAAUGCGGGUUCGAGUCCCGUGCGGAACG [U2C A14C C46A A65G] | ≤ 0.5 |
| GCUCCGUUGGCGUCAUGGUAACGCGUCUCCCUCCUAAGGAGAAGAAUGCGGGUUCGAGUCCCGUACGGAACG [U2C A14C C46A] | ≤ 0.5 |
| GAUCCGUCGGCGUAAUGGUAACGCGUCUCGCUCCUAAGGAGAAGACUGCGGGUUCGAGACCCGAACGGAACG [U2A U8C C30G U59A U64A] | 0.569 |
| GCUCCGUUGGCGUGAUGGUAACGCGUCUCCCUCCUAAGGAGCAGACUGCGGGUUCGAGUCCCGUACGGAACG [U2C A14G A42C] | 0.575 |
| GAUCCGUUGGCGCAAAGGUAACGCGUCUCCCUCCUAAGGAGAAGACUGCGGGUUCCGGUCCUGUACGGAACG [U2A U13C U16A G56C A57G C62U] | 0.528 |
| GAUCCGUUGGCGUAAUGGUAACGCGUCUCCCUCCCAAGGAGAAGACUGCGGGUUCGAGUCCCGUACGGAACG [U2A U35C] | 0.875 |
